Test results published in paper PMC9670014 (SLAS discovery : advancing life sciences R & D, 2022).

Biological target: T1, NR2F6 (Mus musculus, UniProt P43136)
T1 sequence (P43136 1-390): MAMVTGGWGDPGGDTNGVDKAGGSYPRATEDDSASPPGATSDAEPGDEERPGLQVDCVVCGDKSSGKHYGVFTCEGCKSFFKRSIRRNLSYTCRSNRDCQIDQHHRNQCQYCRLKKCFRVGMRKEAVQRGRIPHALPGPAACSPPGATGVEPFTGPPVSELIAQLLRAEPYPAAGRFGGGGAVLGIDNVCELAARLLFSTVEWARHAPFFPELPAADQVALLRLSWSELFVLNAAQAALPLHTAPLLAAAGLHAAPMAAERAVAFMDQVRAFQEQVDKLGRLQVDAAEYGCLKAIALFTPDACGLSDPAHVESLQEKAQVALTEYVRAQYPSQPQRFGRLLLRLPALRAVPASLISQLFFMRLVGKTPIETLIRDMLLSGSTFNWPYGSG
Assay: NR2F6/Il17a luciferase assay in transiently transfected HEK293 cells
Type: cell-based
Settings: Maxcyte transfected HEK293 cells, 384-well format, Troglitazone 62.5uM
Method in brief: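 HEK293 cells grown in DMEM with 10% heat-inactivated FBS and 1% penicillin-streptomycin, harvested at 70% confluency, and resuspended in electroporation buffer at 1×10^8 cells/mL. Il17a::luc plus NR2F6 or empty vector was electroporated with DNA amount titrated, then recovered 5 h at 37 °C. Luciferase was read with positive control versus untreated samples.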

NR2F6's repressive transcriptional response (Il17a luciferase signal): further enhanced
SMILES: Cc1c(C)c2c(c(C)c1O)CCC(C)(COc1ccc(CC3SC(=O)NC3=O)cc1)O2 (stereo not shown) [Troglitazone]
